Compound activity as filed in PubChem BioAssay.
SENP6 block = blocks the human protease SENP6; Q9GZR1; Recombinant SENP6 catalytic domain, aminoluciferin luminescence; inhibition, % at 10 µM; 330,000 compounds, 1.8% hits; AID 2599;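 active means inhibition above about 50% at the single tested dose, limit read from the data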;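 further: plate controls were DMSO wells with enzyme for no effect and DMSO wells lacking enzyme for full effect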
Target sequence (Q9GZR1 628-1112 limits assumed): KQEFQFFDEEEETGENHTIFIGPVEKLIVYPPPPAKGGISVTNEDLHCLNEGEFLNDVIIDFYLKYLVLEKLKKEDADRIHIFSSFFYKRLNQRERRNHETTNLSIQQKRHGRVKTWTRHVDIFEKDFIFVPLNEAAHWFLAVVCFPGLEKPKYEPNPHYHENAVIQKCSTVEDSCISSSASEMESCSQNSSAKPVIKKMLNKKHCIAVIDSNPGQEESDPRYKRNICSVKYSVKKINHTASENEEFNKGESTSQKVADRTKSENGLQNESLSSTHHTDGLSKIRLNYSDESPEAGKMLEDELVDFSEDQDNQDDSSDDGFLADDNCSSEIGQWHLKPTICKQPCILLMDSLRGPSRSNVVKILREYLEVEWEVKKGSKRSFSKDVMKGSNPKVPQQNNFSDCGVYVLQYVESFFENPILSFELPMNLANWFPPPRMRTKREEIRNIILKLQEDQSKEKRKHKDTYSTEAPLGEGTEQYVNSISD
SENP8 block-1 = blocks human SENP8 cleavage of Nedd8 substrate | Q96LD8 | inhibition, % at 20 µM | recombinant SENP8, Nedd8 substrate fluorescence | 360,000 compounds, 0.64% hits | AID 602440; in the data active means inhibition mostly above about 40%, no sharp cut-off; inactive means mostly below about 27%
Apaf1 inhib = inhibitors of human Apaf-1 apoptosome. 330,000 compounds, 0.71% hits. O14727. reconstituted apoptosome caspase-3 activity, DEVD-Rh110 fluorescence. inhibition, % at 20 µM; active means inhibition of at least 40% at 20 µM;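 further: plate controls were DMSO wells for no effect and DEVD-CHO caspase inhibitor wells for full effect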
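detection = Rh110 fluorescence intensity | test system = biochemical Apaf-1 apoptosome reconstitution | also added = cytochrome c and DEVD-Rh110 substrate | schedule = 30 min plus 50 min, RT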
SENP7 block = inhibitors of human SENP7 protease; 330,000 compounds, 1.5% hits; inhibition, % at 5 µM; recombinant SENP7, Z-RLRGG-aminoluciferin luminescence, 40 min; Q9BQF6;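 active means inhibition above about 50% at the single test dose, limit read from the data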;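 further: plate controls were DMSO with enzyme for no effect and no enzyme buffer wells for full effect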
UBC13 polyUb = human UBC13 polyubiquitination inhibition | UBC13 polyubiquitin chain formation, TR-FRET | inhibition, % at 20 µM | 330,000 compounds, 0.47% hits | P61088 | AID 485273; in the data active means inhibition above about 45%, passing the limit was not always enough
SENP8 block-2 = SENP8 protease inhibition; purified SENP8, Z-RLRGG-aminoluciferin cleavage, luminescence; 330,000 compounds, 1.2% hits; inhibition, % at 10 µM; in the data active means inhibition above about 50%
SENP8 conf = SENP8 (human) inhibition, single concentration confirmation. inhibition, % at 25 µM. 1,400 compounds, 15% hits. shares compounds with SENP8 block-1. purified SENP8, Nedd8-AMC/pro-Nedd8 cleavage fluorescence, 30 min; in the data active means inhibition mostly above about 39%, no sharp cut-off; inactive means mostly below about 34%
The depositor's hits bear a star; / = no result given. Rows were chosen to be rich in hits. Some 3.1% of all compounds tested hit in one or more screens of this group.

SMILES	SENP6 block	SENP8 block-1	Apaf1 inhib	SENP7 block	UBC13 polyUb	SENP8 block-2	SENP8 conf
CSC[C@H]1CN(Cc2cccnc2)C(=O)[C@@H]1CC(=O)Nc1ccc(Br)cc1	/	4	/	/	/	/	/
CCCN1CCC(C)(C(=O)Nc2cccc(OC(C)C)c2)C1 (stereo not drawn)	/	14	/	/	/	/	/
CN1CCC(=NNC(=O)C(=O)NC2CCCC2)CC1	2	40*	-6	7	5	4	5
CN(CCc1ccccc1)c1cc2c(c3c1ccn3C)C1CCC2C1 (stereo not drawn)	/	3	/	/	/	/	/
CCc1nnc(N/N=C/c2ccc(N3CCC(C)CC3)c([N+](=O)[O-])c2)n1N	-17	62*	8	19	-59	0	43*
COCOc1ccc(C2CC(=O)c3c(OCOC)cc(OCOC)cc3O2)cc1 (stereo not drawn)	-14	54*	7	11	-8	-10	-2
O=C(/C=C/c1ccc(Cl)cc1)N1CCN(c2ccc(Cl)cc2[N+](=O)[O-])CC1	-25	43*	18	1	-2	-5	14
O=[N+]([O-])c1ccc(C=NNc2ccccc2)cc1	/	44*	/	/	/	/	25
COc1ccc(CCNC(=O)CSc2nc(=O)n3cc(C)ccc3n2)cc1OC	-9	62*	6	4	-9	3	25
COc1cccc(C(=O)Nc2ccccc2F)c1	19	11	-4	20	6	4	/
Cc1cc(C)cc(N=Cc2[nH]c3ccc(Br)c(Cl)c3c2O)c1	/	11	/	/	/	/	/
CC1CN(N=Cc2ccc([N+](=O)[O-])o2)C(=N)O1 (stereo not drawn)	/	48*	/	/	/	/	29
O=C(Nc1nnc([C@@H]2C[C@H](O)[C@@H](CO)O2)s1)c1ccc(Oc2ccccc2)cc1	/	-15	/	/	/	/	/
CC(C)N1C(=O)c2ccccc2NC(=O)C1C(=O)NC1CC1 (stereo not drawn)	/	20	/	/	/	/	/
S=C(Nc1cccc(Cl)c1)N(CCCN1CCCC1)Cc1cccn1Cc1ccc(Cl)cc1	-8	40*	-8	2	18	-1	29
CN(N=Cc1cccc2cccnc12)c1ccc([N+](=O)[O-])cc1[N+](=O)[O-]	/	41*	/	/	/	/	10
CC(C)C[C@@H](CN1CCCC1CN1C(=S)NC[C@@H]1Cc1ccccc1)N1C[C@H](Cc2ccccc2)N(CC2CCCCCC2)C1=S (stereo partly drawn)	/	12	/	/	/	/	/
Cc1cc2c(cc1C)-n1nnnc1C(N1CCN(c3ccccc3F)CC1)C(=O)N2 (stereo not drawn)	/	-3	/	/	/	/	/
COc1ccc(C(=O)ON=C(C)c2nccs2)cc1	/	15	/	/	/	/	/
Cc1ccsc1C(=O)N1CCCCCC1(C)C(=O)NCC(C)C (stereo not drawn)	/	22	/	/	/	/	/
CCN1CCN(CC(=O)Nc2ccc(N(C)C)cc2)CC1	-25	29	-13	7	-3	-5	/
O=S(=O)(c1ccccc1)N1CCN(S(=O)(=O)c2ccccc2)C1	-4	41*	-2	-4	2	-3	13
O=[N+]([O-])c1nn(-c2ccc(Cl)cc2)n(O)c1=NCc1ccncc1	-20	47*	11	8	-5	-4	32
COc1ccc(-c2csc(NC(=S)NC(=O)/C=C/c3ccco3)n2)cc1Br	-13	43*	-5	-3	-33	-5	16
Cc1cc(N/N=C/c2cccc(Cl)c2)nc(NCc2ccccc2)n1	-31	-14	19	8	18	-37	/
COc1ccc(Cl)cc1C(=O)NCCN(C)C	-6	26	5	4	-3	-2	/
COC(=O)c1ccc(NC(=O)Nc2ccc(OC)cc2)cc1	-21	7	8	-11	-4	-16	/
CS(=O)(=O)c1ccccc1-c1nc(-c2cccc(Cl)c2)no1	-22	9	7	-1	-4	-3	/
Cc1[nH]n(-c2ccccc2)c(=O)c1S(=O)(=O)c1ccccc1	-5	71*	10	3	10	0	43*
